We go through 48 molecules from ChEMBL document CHEMBL3407438, “Discovery of potent, orally bioavailable, small-molecule inhibitors of WNT signaling from a cell-based pathway screen” (J Med Chem, 2015).

The nature of series [1]: cells. In kind it is cell-based. The following applies: Homo sapiens, 7dF3.
A short description of series [2]: Drug metabolism in mouse liver microsome at 10 uM after 30 mins by LC-MS analysis. The series is classed as ADME. As to conditions: liver microsomes, read-out: Drug metabolism. A general note: Microsomes from liver hold many membrane-bound enzymes, among them those of drug oxidation.
Series [3] in a line: Drug metabolism in human liver microsome at 10 uM after 30 mins by LC-MS analysis. The series is classed as ADME. As to conditions: liver microsomes, read-out: Drug metabolism.
Series [4] can be described thus: Inhibition of WNT signaling in human T-Rex HEK293 Tet-O cells harboring constitutively active deltaN-LRP6 after 4 days by luciferase reporter assay. In kind it is cell-based. As to conditions: HEK293, 96 h. Put shortly: (§1)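 HEK293 T-Rex Tet-O cells stably carrying TCF-firefly luciferase-IRES-GFP reporter plus Tet-inducible cDNA (ΔN-LRP6, Dvl2, Axin-GID, ΔN-β-catenin or VP16-TCF4) introduced by FLP-FRT recombination; seeded from frozen at 40 000/well; day 3 compound added, eight concentrations 30 μM to 14 nM (final), with doxycycline hyclate; day 4 cells lysed, firefly luciferase luminescence read.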
(Reporter assays use an easily measured gene product as a stand-in for the process of interest.)

A short description of series [5]: Inhibition of WNT signaling in human T-Rex HEK293 Tet-O cells harboring Dvl2 after 4 days by luciferase reporter assay. The following applies: HEK293, 96 h. The series is classed as cell-based. The essentials:
as §1

Series [6] is described as follows: Inhibition of WNT signaling in human T-Rex HEK293 Tet-O cells harboring constitutively active VP16-TCF in absence of beta-catenin after 4 days by luciferase reporter assay. As to conditions: HEK293, 96 h. In kind it is cell-based. Put shortly:
as §1

A short description of series [7]: Inhibition of WNT signaling in human T-Rex HEK293 Tet-O cells harboring degradation resistant form of beta-catenin after 4 days by luciferase reporter assay. In kind it is cell-based. As to conditions: HEK293, 96 h. Put shortly: as §1
A short description of series [8]: Inhibition of WNT signaling in human T-Rex HEK293 Tet-O cells harboring dominant negative form of Axin GSK3beta-interacting domain after 4 days by luciferase reporter assay. As to conditions: HEK293, 96 h. In kind it is cell-based. Put shortly: as §1
Series [9] deals with Liver microsome. Briefly: Intrinsic clearance in rat liver microsome at 1 uM preincubated for 5 mins by LC-MS analysis. As to conditions: microsomes. The series is classed as ADME.
Series [10] is described as follows: Apparent permeability in human Caco2 cells after 2 hrs by LC-MS/MS analysis. As to conditions: Caco-2. The series is classed as ADME, cell-based, Caco-2.
Series [11] can be described thus: Aqueous solubility of the compound. The series is classed as physicochemical. The following applies: buffer.

Converted amounts (≈) assume the structure as drawn.

Usually IC50 stands for the midpoint of a concentration-inhibition curve. High values mean lower potency, low ones higher potency. Regarding `O=C1CC2(CCN(c3c(Cl)cncc3-c3ccc(N4CCOCC4)cc3)CC2)CN1`, the half-inhibitory concentration (IC50) in series [1] came to 746 nM. That is a sub-micromolar value.
Regarding `CC(C)c1cncc(-c2ccc(N3CCOCC3)cc2)c1N1CCC2(CCNC2=O)CC1`, the half-maximal inhibitory concentration (IC50) in [1] was 78 nM. The metabolised at 0.5 h, 10 µM in [2] is 17%; in series [3], 38%.
As for `Clc1cncc(Cl)c1N1CCCCC1`, the 50% inhibitory concentration (IC50) in series [1] is greater than 30000 nM.
Consider `COc1ccc(-c2cncc(Cl)c2N2CCC(C(N)=O)CC2)cc1`, for which the IC50 in series [4] amounted to 20 nM; in series [5], 20 nM; in series [1] it was 37 nM; in series [6] it was 230 nM; in [7] it was 70 nM; in [8], 24 nM. In addition, the metabolised at 0.5 h, 10 µM in series [2] came to 84%; in series [3] it was 30%.
On to `CN1CCC2(CCN(c3c(Cl)cncc3-c3ccc(N4CCOCC4)cc3)CC2)C1=O`, for which the IC50 in series [1] was 715 nM.
With `CN1CCN(c2ccc(-c3cncc(Cl)c3N3CCC4(CCNC4=O)CC3)cc2)CC1`, the CLint in series [9] stood at 10 µL/min/mg.
On to `N#CC1CCN(c2c(Cl)cncc2-c2ccc(N3CCOCC3)cc2)CC1`, for which, in series [1], the concentration for half-maximal inhibition (IC50) is 70 nM. Further, in [2], the metabolised at 0.5 h, 10 µM came to 78%.
For the molecule `NC(=O)C1CCN(c2c(Br)cncc2Br)CC1`, half-maximal inhibition in series [1] (IC50) was put at 360 nM. Also, the metabolised at 0.5 h, 10 µM in series [2] was found to be 35%; in series [3], 13%.
Take `Cn1cc(-c2ccc(-c3cncc(Cl)c3N3CCC4(CCNC4=O)C3)cc2)cn1` (racemic): the CLint in series [9] turned out to be 213 µL/min/mg.
On the same count and under the same terms, under `Cn1ccc(-c2ccc(-c3cncc(Cl)c3N3CCC4(CCNC4=O)CC3)cc2)n1` stands 97 µL/min/mg.
For the molecule `CNC(=O)C1CCN(c2c(Cl)cncc2Cl)CC1`, in [1], the half-inhibitory concentration (IC50) is 12500 nM. Besides, the metabolised at 0.5 h, 10 µM stood at 57% in series [2] and 13% in series [3].
Take `O=C1NCCC12CCN(c1c(Cl)cncc1-c1ccc(C3CCOCC3)cc1)CC2`: in series [9], the CLint came out at 111 µL/min/mg.
Still for that read-out and setting: under `Cn1cc(-c2ccc(-c3cncc(Cl)c3N3CCC4(CCNC4=O)C3)cc2)cn1` (stereo in doubt; 79) stands 298 µL/min/mg.
Molecule `NC(=O)C1CCN(c2c(Cl)cncc2-c2ccccc2)CC1` showed an IC50 in series [1] of 88 nM. The metabolised at 0.5 h, 10 µM in series [2] is 56%; in series [3], 6%.
Consider `Cn1cc(-c2cncc(-c3ccc(N4CCOCC4)cc3)c2N2CCC3(CCNC3=O)CC2)cn1`, for which it took 1200 nM to reach half-maximal inhibition in series [1] (IC50).
For `NC(=O)C1CCN(c2c(Cl)cncc2-c2cccnc2)CC1`, the midpoint of inhibition in [1], the IC50, lay at 1100 nM. In addition, the metabolised at 0.5 h, 10 µM in [2] turned out to be 37%; in series [3] it was 6%.
In [1], `O=C1NCCC12CCN(c1c(Cl)cncc1-c1ccc(N3CCOCC3)cc1)C2` (racemic) returned an IC50 of 55 nM. The metabolised at 0.5 h, 10 µM in series [2] came out at 42%.
In turn, `NC(=O)C1CCN(c2c(Cl)cncc2-c2ccncc2)CC1` came in with an IC50 in [1] of 728 nM. Moreover, the figures for the metabolised at 0.5 h, 10 µM in [2] and in series [3] were 40% and 5%, respectively.
Taken in the same sequence, the figures for `CS(=O)(=O)c1ccc(-c2cncc(Cl)c2N2CCC(C(N)=O)CC2)cc1` were 1670 nM, 29% and 0%.
In the case of `O=C1NCCC12CCCN(c1c(Cl)cncc1-c1ccc(N3CCOCC3)cc1)C2` (racemic), inhibition in series [1] was half-maximal at 5700 nM (IC50).
Turning to `O=C1NCCC12CCN(c1c(Cl)cncc1-c1ccc(-c3cnoc3)cc1)CC2`, in [9], the CLint amounted to 136 µL/min/mg.
`NC(=O)C1CCN(c2ccncc2Cl)CC1` gave an IC50 in series [1] of 23000 nM. For the same molecule, the metabolised at 0.5 h, 10 µM in series [3] was 8%.
Take `CC1(C(N)=O)CCN(c2c(Cl)cncc2-c2ccc(N3CCOCC3)cc2)CC1`: the concentration for half-maximal inhibition (IC50) in [1] amounted to 87 nM. Further, the metabolised at 0.5 h, 10 µM in series [2] came to 20%; in [3], 21%.
The like results for `NC(=O)C1CCN(c2c(Cl)cncc2-c2ccc(N3CCOCC3)cc2)CC1` were, in that order, 42 nM, 21% and 19%.
In series [1], `NCC1CCN(c2c(Cl)cncc2Cl)CC1` came in with an IC50 of 10000 nM.
For the molecule `NC(=O)C1CCN(c2c(Cl)cncc2-c2cn[nH]c2)CC1`, the midpoint of inhibition in [1], the IC50, lay at 1700 nM. Besides, the values for the metabolised at 0.5 h, 10 µM in series [2] and in series [3] were 88% and 6%, respectively.
As to `O=C1NCCC12CCN(c1c(Cl)cncc1-c1ccc(N3CCCCC3)cc1)CC2`, in series [9], the CLint was 225 µL/min/mg.
Same read-out and setting: to `O=C1NCCC12CCN(c1c(Cl)cncc1-c1ccc(-c3ccncc3)cc1)CC2` belongs 99 µL/min/mg.
In the case of `O=C1NCCC12CCN(c1c(-c3ccc(N4CCOCC4)cc3)cncc1C1CC1)CC2`, inhibition in series [1] was half-maximal at 1000 nM (IC50).
`NC(=O)C1CCN(c2c(Cl)cncc2-c2cccs2)CC1` had an IC50 in series [1] of 40 nM. The metabolised at 0.5 h, 10 µM was found to be 97% in [2] and 27% in series [3].
The Papp is a coefficient for how fast a substance crosses the barrier. With `O=C1NCCC12CCN(c1c(Cl)cncc1-c1ccc3cnccc3c1)CC2`, the Papp at 2 h in series [10] is 24 ×10⁻⁶ cm/s.
Consider `CN(C)C(=O)C1CCN(c2c(Cl)cncc2Cl)CC1`, for which the half-inhibitory concentration (IC50) in [1] worked out at 26000 nM. The metabolised at 0.5 h, 10 µM came to 99% in [2] and 22% in [3].
As for `NC(=O)C1CCN(c2ccncc2-c2ccccc2)CC1`, the half-maximal inhibitory concentration (IC50) in [1] amounted to 3260 nM. Besides, the metabolised at 0.5 h, 10 µM in series [2] was determined as 23%; in [3] it was 4%.
In [1], `O=C(Nc1ccccc1)C1CCN(c2c(Cl)cncc2Cl)CC1` gave a concentration for half-maximal inhibition (IC50) greater than 30000 nM.
On the same count and under the same terms, to `CN(C)c1ccc(-c2cncc(Cl)c2N2CCC(C(N)=O)CC2)cc1` belongs 123 nM.
In series [1], `C=C(C)c1cncc(-c2ccc(N3CCOCC3)cc2)c1N1CCC2(CCNC2=O)CC1` yielded an IC50 of 12 nM. Further, the metabolised at 0.5 h, 10 µM in series [2] turned out to be 39%.
Regarding `COCCNC(=O)C1CCN(c2c(Cl)cncc2Cl)CC1`, the concentration for half-maximal inhibition (IC50) in series [1] is greater than 30000 nM.
As to `NC(=O)C1CCN(c2c(Cl)cncc2-c2ccc(F)cc2)CC1`, the IC50 in series [1] amounted to 87 nM. In series [2], the metabolised at 0.5 h, 10 µM is 52%.
`Cc1cncc(-c2ccc(N3CCOCC3)cc2)c1N1CCC2(CCNC2=O)CC1` registered an IC50 in [1] of 113 nM. The figures for the metabolised at 0.5 h, 10 µM in [2] and in [3] were 26% and 5%, respectively.
In series [1], `NC(=O)C1CCN(c2c(Cl)cncc2-c2cccc(N3CCOCC3)c2)CC1` gave a half-maximal inhibitory concentration (IC50) of 309 nM. Further, the values for the metabolised at 0.5 h, 10 µM in [2] and in series [3] were 38% and 39%, respectively.
Regarding `Cn1ncc2cc(-c3cncc(Cl)c3N3CCC4(CCNC4=O)CC3)ccc21`, the CLint in [9] worked out at 66 µL/min/mg.
`O=C(C1CCN(c2c(Cl)cncc2Cl)CC1)N1CCOCC1` had an IC50 in [1] of 44600 nM.
The same measure, in the same setting: to `NC(=O)C1CCN(c2ccncc2)CC1` belongs greater than 30000 nM; to `NC(=O)C1CCN(c2c(Cl)cccc2Cl)CC1`, 27900 nM.
Regarding `Cn1cc(-c2ccc(-c3cncc(Cl)c3N3CCC4(CCNC4=O)C3)cc2)cn1` (single isomer, unassigned; enantiomer 2), in series [9], the CLint came out at 124 µL/min/mg.
For orientation: solubility means how much of the substance goes into solution per volume. Low values mean little dissolved substance, high ones much dissolved substance. `O=C1CC2(CCN(c3c(Cl)cncc3-c3ccc(N4CCOCC4)cc3)CC2)C(=O)N1` gave a solubility in series [11] of 3 µg/mL (≈ 6.8 µM). Further, the IC50 in series [1] is 6 nM. Besides, the metabolised at 0.5 h, 10 µM came to 25% in series [2] and 24% in series [3].
With `O=C1NCCC12CCN(c1c(-c3ccccc3)cncc1-c1ccc(N3CCOCC3)cc1)CC2`, the IC50 in [1] is greater than 30000 nM.
`Cn1cc(-c2cncc(Cl)c2N2CCC(C(N)=O)CC2)cn1`: in series [1], the IC50 was determined as 778 nM. For the same molecule, the metabolised at 0.5 h, 10 µM worked out at 27% in [2] and 4% in series [3].
